Laboratory results: ChEMBL document CHEMBL1687776, “Origin and molecular evolution of the determinant of methicillin resistance in staphylococci” (2010)
≈ marks a conversion by molar mass, not a printed value.

System: Staphylococcus vitulinus
Assay: Antibacterial activity against methicillin-resistant mecA-positive Staphylococcus vitulinus SVMP06 by agar dilution method
Assay type: functional
Conditions: Mammaliicoccus vitulinus
Outline: (§1)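 MIC by agar dilution on Mueller-Hinton agar per CLSI guidance; resistance judged against CLSI breakpoints. Strains were animal or food isolates (type strains for S. sciuri subspecies), typed by hsp60 and/or sodA sequencing; mecA homologue carriage checked by PCR with degenerate primers. Agents tested: oxacillin, ampicillin, ceftizoxime, ceftriaxone, cefoxitin.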

| SMILES | MIC [µg/mL] |
| --- | --- |
| CO/N=C(\C(=O)N[C@@H]1C(=O)N2C(C(=O)O)=CCS[C@H]12)c1csc(N)n1 [CEFTIZOXIME] | 0.5 (≈ 1.3 µM) |

System: Staphylococcus fleurettii
Assay: Antibacterial activity against methicillin-resistant mecA-positive Staphylococcus fleurettii SFMP07 by agar dilution method
Assay type: functional
Conditions: Mammaliicoccus fleurettii
Outline: as §1

| SMILES | MIC [µg/mL] |
| --- | --- |
| CO/N=C(\C(=O)N[C@@H]1C(=O)N2C(C(=O)O)=CCS[C@H]12)c1csc(N)n1 [CEFTIZOXIME] | 4 (≈ 10.4 µM) |

System: Staphylococcus fleurettii
Assay: Antibacterial activity against methicillin-resistant mecA-positive Staphylococcus fleurettii SFMP02 by agar dilution method
Assay type: functional
Conditions: Mammaliicoccus fleurettii
Outline: as §1

| SMILES | MIC [µg/mL] |
| --- | --- |
| CO/N=C(\C(=O)N[C@@H]1C(=O)N2C(C(=O)O)=CCS[C@H]12)c1csc(N)n1 [CEFTIZOXIME] | 32 (≈ 83.5 µM) |

System: Staphylococcus vitulinus
Assay: Antibacterial activity against mecA-negative Staphylococcus vitulinus SVMN08 by agar dilution method
Assay type: functional
Conditions: Mammaliicoccus vitulinus
Outline: (§2)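 MIC by agar dilution on Mueller-Hinton agar following CLSI guidelines. Resistance was assigned using CLSI breakpoints. Agents tested were oxacillin, ampicillin, ceftizoxime, ceftriaxone and cefoxitin. Strains were from animal or food sources and identified by hsp60 and/or sodA sequencing. mecA absence was assessed by PCR with degenerate primers for mecA and its homologues.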

| SMILES | MIC [µg/mL] |
| --- | --- |
| CO/N=C(\C(=O)N[C@@H]1C(=O)N2C(C(=O)O)=CCS[C@H]12)c1csc(N)n1 [CEFTIZOXIME] | 0.25 (≈ 0.652 µM) |

System: Staphylococcus fleurettii
Assay: Antibacterial activity against methicillin-resistant mecA-positive Staphylococcus fleurettii SFMP05 by agar dilution method
Assay type: functional
Conditions: Mammaliicoccus fleurettii
Outline: as §1

| SMILES | MIC [µg/mL] |
| --- | --- |
| CO/N=C(\C(=O)N[C@@H]1C(=O)N2C(C(=O)O)=CCS[C@H]12)c1csc(N)n1 [CEFTIZOXIME] | 4 (≈ 10.4 µM) |

System: Staphylococcus vitulinus
Assay: Antibacterial activity against methicillin-resistant mecA-positive Staphylococcus vitulinus SVMP02 by agar dilution method
Assay type: functional
Conditions: Mammaliicoccus vitulinus
Outline: as §1

| SMILES | MIC [µg/mL] |
| --- | --- |
| CO/N=C(\C(=O)N[C@@H]1C(=O)N2C(C(=O)O)=CCS[C@H]12)c1csc(N)n1 [CEFTIZOXIME] | 0.5 (≈ 1.3 µM) |

System: Staphylococcus fleurettii
Assay: Antibacterial activity against mecA-negative Staphylococcus fleurettii SFMN01 by agar dilution method
Assay type: functional
Conditions: Mammaliicoccus fleurettii
Outline: as §2

| SMILES | MIC [µg/mL] |
| --- | --- |
| CO/N=C(\C(=O)N[C@@H]1C(=O)N2C(C(=O)O)=CCS[C@H]12)c1csc(N)n1 [CEFTIZOXIME] | 2 (≈ 5.22 µM) |

System: not listed separately
Assay: Antibacterial activity against methicillin-resistant mecA-positive Staphylococcus sciuri subsp. sciuri ATCC 29062T by agar dilution method
Assay type: functional
Conditions: Mammaliicoccus sciuri
Outline: as §1

| SMILES | MIC [µg/mL] |
| --- | --- |
| CO/N=C(\C(=O)N[C@@H]1C(=O)N2C(C(=O)O)=CCS[C@H]12)c1csc(N)n1 [CEFTIZOXIME] | 2 (≈ 5.22 µM) |

System: Staphylococcus vitulinus
Assay: Antibacterial activity against mecA-negative Staphylococcus vitulinus SVMN04 by agar dilution method
Assay type: functional
Conditions: Mammaliicoccus vitulinus
Outline: as §1

| SMILES | MIC [µg/mL] |
| --- | --- |
| CO/N=C(\C(=O)N[C@@H]1C(=O)N2C(C(=O)O)=CCS[C@H]12)c1csc(N)n1 [CEFTIZOXIME] | 0.5 (≈ 1.3 µM) |

System: Staphylococcus vitulinus
Assay: Antibacterial activity against mecA-negative Staphylococcus vitulinus SVMN12 by agar dilution method
Assay type: functional
Conditions: Mammaliicoccus vitulinus
Outline: as §1

| SMILES | MIC [µg/mL] |
| --- | --- |
| CO/N=C(\C(=O)N[C@@H]1C(=O)N2C(C(=O)O)=CCS[C@H]12)c1csc(N)n1 [CEFTIZOXIME] | 0.5 (≈ 1.3 µM) |

System: Staphylococcus vitulinus
Assay: Antibacterial activity against mecA-negative Staphylococcus vitulinus SVMN09 by agar dilution method
Assay type: functional
Conditions: Mammaliicoccus vitulinus
Outline: as §1

| SMILES | MIC [µg/mL] |
| --- | --- |
| CO/N=C(\C(=O)N[C@@H]1C(=O)N2C(C(=O)O)=CCS[C@H]12)c1csc(N)n1 [CEFTIZOXIME] | 0.5 (≈ 1.3 µM) |

System: Staphylococcus fleurettii
Assay: Antibacterial activity against methicillin-resistant mecA-positive Staphylococcus fleurettii SFMP08 by agar dilution method
Assay type: functional
Conditions: Mammaliicoccus fleurettii
Outline: as §1

| SMILES | MIC [µg/mL] |
| --- | --- |
| CO/N=C(\C(=O)N[C@@H]1C(=O)N2C(C(=O)O)=CCS[C@H]12)c1csc(N)n1 [CEFTIZOXIME] | 32 (≈ 83.5 µM) |

System: Staphylococcus vitulinus
Assay: Antibacterial activity against mecA-negative Staphylococcus vitulinus SVMN06 by agar dilution method
Assay type: functional
Conditions: Mammaliicoccus vitulinus
Outline: as §1

| SMILES | MIC [µg/mL] |
| --- | --- |
| CO/N=C(\C(=O)N[C@@H]1C(=O)N2C(C(=O)O)=CCS[C@H]12)c1csc(N)n1 [CEFTIZOXIME] | 0.5 (≈ 1.3 µM) |

System: Staphylococcus fleurettii
Assay: Antibacterial activity against methicillin-resistant mecA-positive Staphylococcus fleurettii SFMP06 by agar dilution method
Assay type: functional
Conditions: Mammaliicoccus fleurettii
Outline: as §1

| SMILES | MIC [µg/mL] |
| --- | --- |
| CO/N=C(\C(=O)N[C@@H]1C(=O)N2C(C(=O)O)=CCS[C@H]12)c1csc(N)n1 [CEFTIZOXIME] | 32 (≈ 83.5 µM) |

System: Staphylococcus vitulinus
Assay: Antibacterial activity against mecA-negative Staphylococcus vitulinus SVMN11 by agar dilution method
Assay type: functional
Conditions: Mammaliicoccus vitulinus
Outline: as §1

| SMILES | MIC [µg/mL] |
| --- | --- |
| CO/N=C(\C(=O)N[C@@H]1C(=O)N2C(C(=O)O)=CCS[C@H]12)c1csc(N)n1 [CEFTIZOXIME] | 1 (≈ 2.61 µM) |

System: Staphylococcus fleurettii
Assay: Antibacterial activity against methicillin-resistant mecA-positive Staphylococcus fleurettii SFMP01(CCUG 43834T) by agar dilution method
Assay type: functional
Conditions: Mammaliicoccus fleurettii
Outline: as §1

| SMILES | MIC [µg/mL] |
| --- | --- |
| CO/N=C(\C(=O)N[C@@H]1C(=O)N2C(C(=O)O)=CCS[C@H]12)c1csc(N)n1 [CEFTIZOXIME] | 32 (≈ 83.5 µM) |

System: not listed separately
Assay: Antibacterial activity against methicillin-resistant mecA-positive Staphylococcus sciuri subsp. rodentium ATCC 700061T by agar dilution method
Assay type: functional
Conditions: Mammaliicoccus sciuri
Outline: as §1

| SMILES | MIC [µg/mL] |
| --- | --- |
| CO/N=C(\C(=O)N[C@@H]1C(=O)N2C(C(=O)O)=CCS[C@H]12)c1csc(N)n1 [CEFTIZOXIME] | 2 (≈ 5.22 µM) |
